Reference: PMC5508980 (Molecular nutrition & food research, 2017)

What was measured:
Assay type in all cases: biochemical
recombinant HDAC8 = target: T1, recombinant HDAC8 (Homo sapiens, UniProt Q9BY41); test: Recombinant HDAC activity assay; settings: 2 h, read-out: % HDAC activity, Class I HDACs, 8
T1 sequence (Q9BY41 1-377): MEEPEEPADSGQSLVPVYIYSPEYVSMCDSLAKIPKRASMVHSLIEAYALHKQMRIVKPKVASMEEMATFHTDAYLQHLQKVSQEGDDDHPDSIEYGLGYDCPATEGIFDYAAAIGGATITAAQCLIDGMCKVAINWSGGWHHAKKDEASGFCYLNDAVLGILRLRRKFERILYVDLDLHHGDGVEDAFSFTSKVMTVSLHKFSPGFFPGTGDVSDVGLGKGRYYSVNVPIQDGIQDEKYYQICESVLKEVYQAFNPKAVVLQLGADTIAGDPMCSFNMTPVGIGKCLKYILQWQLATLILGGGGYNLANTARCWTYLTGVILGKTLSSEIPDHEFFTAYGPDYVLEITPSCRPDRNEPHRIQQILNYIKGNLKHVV

recombinant HDAC7 = target: T2, recombinant HDAC7 (Homo sapiens, UniProt Q8WUI4); test: Recombinant HDAC activity assay; settings: 2 h, read-out: % HDAC activity, Class IIa HDACs, 7
T2 sequence (Q8WUI4 1-952): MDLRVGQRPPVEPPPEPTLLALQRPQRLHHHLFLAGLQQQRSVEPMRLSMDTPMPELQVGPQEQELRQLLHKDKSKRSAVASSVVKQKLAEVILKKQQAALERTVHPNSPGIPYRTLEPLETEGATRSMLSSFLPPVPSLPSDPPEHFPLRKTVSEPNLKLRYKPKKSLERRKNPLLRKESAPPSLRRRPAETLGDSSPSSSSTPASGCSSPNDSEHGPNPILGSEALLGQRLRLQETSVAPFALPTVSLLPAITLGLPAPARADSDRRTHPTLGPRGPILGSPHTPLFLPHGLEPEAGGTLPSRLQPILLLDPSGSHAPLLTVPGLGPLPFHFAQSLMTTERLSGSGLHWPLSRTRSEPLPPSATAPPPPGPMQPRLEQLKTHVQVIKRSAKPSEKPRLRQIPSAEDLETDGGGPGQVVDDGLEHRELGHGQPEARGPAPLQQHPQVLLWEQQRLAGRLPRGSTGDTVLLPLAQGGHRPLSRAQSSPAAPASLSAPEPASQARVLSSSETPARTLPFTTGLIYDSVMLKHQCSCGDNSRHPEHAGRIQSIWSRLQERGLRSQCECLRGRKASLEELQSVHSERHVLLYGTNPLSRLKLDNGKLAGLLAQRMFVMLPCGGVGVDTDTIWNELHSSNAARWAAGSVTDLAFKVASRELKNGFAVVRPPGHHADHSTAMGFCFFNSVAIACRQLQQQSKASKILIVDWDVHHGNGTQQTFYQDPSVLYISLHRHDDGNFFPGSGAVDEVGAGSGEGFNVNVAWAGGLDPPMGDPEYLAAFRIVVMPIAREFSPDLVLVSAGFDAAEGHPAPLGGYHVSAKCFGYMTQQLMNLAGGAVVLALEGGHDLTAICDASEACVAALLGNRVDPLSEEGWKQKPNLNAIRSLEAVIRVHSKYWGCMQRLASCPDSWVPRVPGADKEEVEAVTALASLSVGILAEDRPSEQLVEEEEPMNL

recombinant HDAC3 = recombinant HDAC3 (Homo sapiens, UniProt O15379); test: Recombinant HDAC activity assay; settings: 2 h, read-out: % HDAC activity, Class I HDACs, 3
Chain of recombinant HDAC3 (O15379 whole entry): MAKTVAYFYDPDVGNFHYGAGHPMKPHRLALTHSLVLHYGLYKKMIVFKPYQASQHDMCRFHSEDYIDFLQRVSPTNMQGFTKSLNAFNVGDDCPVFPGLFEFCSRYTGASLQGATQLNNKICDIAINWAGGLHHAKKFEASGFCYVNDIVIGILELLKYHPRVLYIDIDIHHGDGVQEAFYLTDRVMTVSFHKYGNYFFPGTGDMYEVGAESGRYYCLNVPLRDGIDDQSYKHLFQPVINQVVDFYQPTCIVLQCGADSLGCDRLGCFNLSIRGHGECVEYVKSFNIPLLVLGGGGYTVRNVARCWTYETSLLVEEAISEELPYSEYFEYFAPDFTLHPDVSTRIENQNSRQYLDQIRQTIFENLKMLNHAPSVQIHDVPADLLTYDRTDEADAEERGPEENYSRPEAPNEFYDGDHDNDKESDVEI
Chain of recombinant HDAC3 (Q9Y618 395-489 partner limits assumed): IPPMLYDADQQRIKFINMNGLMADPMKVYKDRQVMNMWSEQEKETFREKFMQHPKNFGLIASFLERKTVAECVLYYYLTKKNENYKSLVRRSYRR

recombinant HDAC10 = target: T3, recombinant HDAC10 (Homo sapiens, UniProt Q969S8); test: Recombinant HDAC activity assay; settings: 2 h, read-out: % HDAC activity, Class IIb HDACs, 10
T3 sequence (Q969S8 1-669): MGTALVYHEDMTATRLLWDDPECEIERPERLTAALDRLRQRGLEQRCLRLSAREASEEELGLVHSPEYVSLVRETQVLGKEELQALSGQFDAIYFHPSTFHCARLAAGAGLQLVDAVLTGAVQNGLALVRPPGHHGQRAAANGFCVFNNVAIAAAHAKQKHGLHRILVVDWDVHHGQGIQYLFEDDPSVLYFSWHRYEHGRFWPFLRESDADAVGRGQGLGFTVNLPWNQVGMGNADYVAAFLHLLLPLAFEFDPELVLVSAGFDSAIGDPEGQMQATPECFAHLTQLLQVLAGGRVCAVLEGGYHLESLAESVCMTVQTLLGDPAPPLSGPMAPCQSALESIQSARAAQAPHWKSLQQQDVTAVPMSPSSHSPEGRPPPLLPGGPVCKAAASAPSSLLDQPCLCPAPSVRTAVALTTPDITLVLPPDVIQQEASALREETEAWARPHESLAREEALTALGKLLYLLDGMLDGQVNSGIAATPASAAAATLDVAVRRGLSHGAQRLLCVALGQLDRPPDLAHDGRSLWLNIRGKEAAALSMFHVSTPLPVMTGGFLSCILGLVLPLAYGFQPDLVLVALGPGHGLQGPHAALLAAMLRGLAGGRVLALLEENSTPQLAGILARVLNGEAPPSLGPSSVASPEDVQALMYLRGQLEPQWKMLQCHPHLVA

[1] = test system: HDAC activity in bovine cardiac tissue; test: Natural product library screen with class-selective HDAC substrates; settings: 2 hours treatment
Method in brief: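 The screen covered 131 natural compounds against bovine cardiac tissue lysate at 30 µg protein/well in PBS (pH 7.4 lysis buffer with Triton X-100 and NaCl). Test compound for 2 h, then separate class I, IIa or IIb fluorogenic acyl-lysine-AMC substrates for 2 h at 37 °C. Developer (Triton X-100, 3 µM TSA, 0.75 mg/ml trypsin) for 20 min; fluorescence read at 360/460 nm.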

recombinant HDAC5 = recombinant HDAC5 (Homo sapiens, UniProt Q9UQL6); test: Recombinant HDAC activity assay; settings: 2 h, read-out: % HDAC activity, Class IIa HDACs, 5
Chain of recombinant HDAC5 (Q9UQL6 whole entry): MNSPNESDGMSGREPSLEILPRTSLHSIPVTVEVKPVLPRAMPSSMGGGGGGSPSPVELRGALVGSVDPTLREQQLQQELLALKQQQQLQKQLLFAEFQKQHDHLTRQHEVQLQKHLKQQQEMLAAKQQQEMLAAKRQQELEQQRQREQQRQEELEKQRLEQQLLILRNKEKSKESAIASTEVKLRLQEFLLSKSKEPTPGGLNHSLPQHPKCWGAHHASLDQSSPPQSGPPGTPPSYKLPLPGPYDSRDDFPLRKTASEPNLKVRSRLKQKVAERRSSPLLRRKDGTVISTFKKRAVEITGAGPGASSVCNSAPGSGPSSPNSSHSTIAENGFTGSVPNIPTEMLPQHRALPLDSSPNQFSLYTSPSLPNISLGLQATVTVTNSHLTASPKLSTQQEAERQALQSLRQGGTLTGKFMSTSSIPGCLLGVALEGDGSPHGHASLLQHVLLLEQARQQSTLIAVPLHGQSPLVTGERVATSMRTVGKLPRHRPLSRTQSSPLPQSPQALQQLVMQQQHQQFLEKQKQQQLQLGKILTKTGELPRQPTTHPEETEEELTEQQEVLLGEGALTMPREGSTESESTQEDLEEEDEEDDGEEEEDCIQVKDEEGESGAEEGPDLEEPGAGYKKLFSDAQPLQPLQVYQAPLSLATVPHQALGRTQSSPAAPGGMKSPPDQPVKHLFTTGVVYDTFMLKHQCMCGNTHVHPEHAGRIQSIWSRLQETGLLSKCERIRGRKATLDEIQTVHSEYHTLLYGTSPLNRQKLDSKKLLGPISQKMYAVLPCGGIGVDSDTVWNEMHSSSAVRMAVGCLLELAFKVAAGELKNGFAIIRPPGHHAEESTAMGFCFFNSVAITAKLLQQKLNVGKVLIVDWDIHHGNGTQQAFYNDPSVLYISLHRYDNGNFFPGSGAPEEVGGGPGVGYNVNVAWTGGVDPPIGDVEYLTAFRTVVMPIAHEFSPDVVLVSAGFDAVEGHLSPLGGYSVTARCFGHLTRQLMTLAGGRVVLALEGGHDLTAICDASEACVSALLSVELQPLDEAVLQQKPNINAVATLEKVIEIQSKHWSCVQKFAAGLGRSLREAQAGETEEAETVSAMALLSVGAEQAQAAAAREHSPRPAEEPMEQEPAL

recombinant HDAC4 = recombinant HDAC4 (Homo sapiens, UniProt P56524); test: Recombinant HDAC activity assay; settings: 2 h, read-out: % HDAC activity, Class IIa HDACs, 4
Chain of recombinant HDAC4 (P56524 whole entry): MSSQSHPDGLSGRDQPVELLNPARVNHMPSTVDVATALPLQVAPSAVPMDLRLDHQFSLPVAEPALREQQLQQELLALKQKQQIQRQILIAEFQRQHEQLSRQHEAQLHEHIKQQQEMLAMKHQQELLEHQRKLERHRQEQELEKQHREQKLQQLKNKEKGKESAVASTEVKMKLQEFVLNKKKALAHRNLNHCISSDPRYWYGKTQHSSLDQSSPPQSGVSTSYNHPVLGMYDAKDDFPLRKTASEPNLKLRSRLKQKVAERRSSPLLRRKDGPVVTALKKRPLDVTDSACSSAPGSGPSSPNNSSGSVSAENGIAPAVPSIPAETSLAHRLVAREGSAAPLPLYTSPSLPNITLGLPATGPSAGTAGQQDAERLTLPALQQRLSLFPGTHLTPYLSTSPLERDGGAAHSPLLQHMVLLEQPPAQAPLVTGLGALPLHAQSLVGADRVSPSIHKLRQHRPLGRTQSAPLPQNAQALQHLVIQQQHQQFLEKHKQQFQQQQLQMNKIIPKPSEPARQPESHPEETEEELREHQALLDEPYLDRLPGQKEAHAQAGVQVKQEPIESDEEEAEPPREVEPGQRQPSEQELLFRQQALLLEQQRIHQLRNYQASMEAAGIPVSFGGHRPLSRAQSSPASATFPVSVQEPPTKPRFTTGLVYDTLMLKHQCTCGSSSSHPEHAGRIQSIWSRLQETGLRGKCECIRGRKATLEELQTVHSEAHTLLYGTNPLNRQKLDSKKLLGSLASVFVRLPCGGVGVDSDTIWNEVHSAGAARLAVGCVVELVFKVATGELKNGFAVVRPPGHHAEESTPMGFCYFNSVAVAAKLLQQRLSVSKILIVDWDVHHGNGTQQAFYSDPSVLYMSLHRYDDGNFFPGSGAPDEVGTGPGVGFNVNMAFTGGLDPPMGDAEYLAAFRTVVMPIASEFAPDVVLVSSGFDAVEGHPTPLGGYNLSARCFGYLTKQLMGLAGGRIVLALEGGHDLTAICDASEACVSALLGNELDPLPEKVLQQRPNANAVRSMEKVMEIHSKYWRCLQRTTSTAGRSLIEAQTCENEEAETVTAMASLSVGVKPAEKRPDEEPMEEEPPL

recombinant HDAC2 = recombinant HDAC2 (Homo sapiens, UniProt Q92769); test: Recombinant HDAC activity assay; settings: 2 h, read-out: % HDAC activity, Class I HDACs, 2
Chain of recombinant HDAC2 (Q92769 whole entry): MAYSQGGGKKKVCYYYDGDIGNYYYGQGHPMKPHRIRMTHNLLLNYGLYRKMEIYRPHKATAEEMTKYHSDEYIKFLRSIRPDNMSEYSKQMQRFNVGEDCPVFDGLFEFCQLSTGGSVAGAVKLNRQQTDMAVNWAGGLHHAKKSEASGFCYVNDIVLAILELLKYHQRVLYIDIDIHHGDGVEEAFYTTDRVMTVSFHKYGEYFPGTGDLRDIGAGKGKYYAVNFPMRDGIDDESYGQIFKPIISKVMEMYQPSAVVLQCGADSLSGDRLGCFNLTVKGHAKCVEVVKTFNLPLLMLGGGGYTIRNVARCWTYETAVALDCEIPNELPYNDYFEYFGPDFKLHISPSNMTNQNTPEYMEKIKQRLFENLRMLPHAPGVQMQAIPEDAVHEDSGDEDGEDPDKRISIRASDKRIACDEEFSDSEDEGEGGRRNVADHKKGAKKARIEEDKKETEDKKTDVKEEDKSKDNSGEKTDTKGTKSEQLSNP

recombinant HDAC9 = recombinant HDAC9 (Homo sapiens, UniProt Q9UKV0); test: Recombinant HDAC activity assay; settings: 2 h, read-out: % HDAC activity, Class IIa HDACs, 9
Chain of recombinant HDAC9 (Q9UKV0 whole entry): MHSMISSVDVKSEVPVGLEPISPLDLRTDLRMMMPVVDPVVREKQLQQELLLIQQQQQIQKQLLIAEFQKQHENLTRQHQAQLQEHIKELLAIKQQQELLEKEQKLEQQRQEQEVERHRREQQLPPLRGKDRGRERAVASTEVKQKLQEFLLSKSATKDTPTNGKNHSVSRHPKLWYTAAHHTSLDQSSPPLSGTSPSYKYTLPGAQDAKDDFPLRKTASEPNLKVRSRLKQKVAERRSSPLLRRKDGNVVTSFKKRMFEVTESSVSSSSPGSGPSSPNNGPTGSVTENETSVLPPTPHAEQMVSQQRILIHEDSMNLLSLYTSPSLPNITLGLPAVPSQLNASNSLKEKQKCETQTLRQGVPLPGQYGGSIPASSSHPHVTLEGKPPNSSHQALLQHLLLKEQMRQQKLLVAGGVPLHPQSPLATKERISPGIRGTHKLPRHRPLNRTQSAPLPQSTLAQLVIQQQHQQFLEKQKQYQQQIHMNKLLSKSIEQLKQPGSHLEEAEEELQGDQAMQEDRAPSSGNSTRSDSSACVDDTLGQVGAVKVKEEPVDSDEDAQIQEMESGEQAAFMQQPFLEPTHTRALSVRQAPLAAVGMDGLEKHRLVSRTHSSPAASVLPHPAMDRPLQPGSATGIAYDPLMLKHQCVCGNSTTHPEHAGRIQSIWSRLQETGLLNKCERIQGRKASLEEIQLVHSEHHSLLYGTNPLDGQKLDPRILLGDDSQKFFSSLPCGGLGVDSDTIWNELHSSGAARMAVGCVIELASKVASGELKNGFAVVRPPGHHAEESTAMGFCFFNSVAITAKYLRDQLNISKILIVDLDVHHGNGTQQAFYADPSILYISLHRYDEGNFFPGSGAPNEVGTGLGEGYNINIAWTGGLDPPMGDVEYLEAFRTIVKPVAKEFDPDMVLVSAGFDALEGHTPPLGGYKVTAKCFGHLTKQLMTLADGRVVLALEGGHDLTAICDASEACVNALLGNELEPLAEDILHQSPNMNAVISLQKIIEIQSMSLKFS

recombinant HDAC1 = recombinant HDAC1 (Homo sapiens, UniProt Q13547); test: Recombinant HDAC activity assay; settings: 2 h, read-out: % HDAC activity, Class I HDACs, 1
Chain of recombinant HDAC1 (Q13547 whole entry): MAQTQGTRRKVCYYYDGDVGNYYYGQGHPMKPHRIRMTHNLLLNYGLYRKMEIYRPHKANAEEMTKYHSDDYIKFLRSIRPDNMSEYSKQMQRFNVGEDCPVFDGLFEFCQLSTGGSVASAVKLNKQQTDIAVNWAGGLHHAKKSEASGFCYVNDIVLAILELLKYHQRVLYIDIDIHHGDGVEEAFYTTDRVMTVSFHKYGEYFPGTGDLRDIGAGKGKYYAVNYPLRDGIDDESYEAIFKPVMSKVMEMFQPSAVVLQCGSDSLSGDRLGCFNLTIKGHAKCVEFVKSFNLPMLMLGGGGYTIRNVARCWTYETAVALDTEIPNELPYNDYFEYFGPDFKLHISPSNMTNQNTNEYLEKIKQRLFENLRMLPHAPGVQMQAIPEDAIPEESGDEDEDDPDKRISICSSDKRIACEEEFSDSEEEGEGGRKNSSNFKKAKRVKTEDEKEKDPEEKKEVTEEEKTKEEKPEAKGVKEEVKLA

remaining activity at 50 µM (recombinant HDAC8): 32.3% | remaining activity at 50 µM (recombinant HDAC7): 53.1% | remaining activity at 50 µM (recombinant HDAC3): 35.1% | remaining activity at 50 µM (recombinant HDAC10): 35.8% | remaining activity at 50 µM (recombinant HDAC5): 31.4% | remaining activity at 50 µM (recombinant HDAC4): 92.8% | remaining activity at 50 µM (recombinant HDAC2): 35% | remaining activity at 50 µM (recombinant HDAC9): 34.7% | remaining activity at 50 µM (recombinant HDAC1): 35.8%
Structure (SMILES): Cc1cc(O)c2c(c1)C(=O)c1cc(O)cc(O)c1C2=O [Emodin]
catalytic HDAC activity across class I, IIa and IIb substrates, effect in words [1]: dose-dependent pan-HDAC inhibition
